According to ChEMBL document CHEMBL1122022, “Catechol O-methyltransferase. 10. 5-Substituted 3-hydroxy-4-methoxybenzoic acids (isovanillic acids) and 5-substituted 3-hydroxy-4-methoxybenzaldehydes (isovanillins) as potential inhibitors” (J Med Chem, 1982):
Calls of active or inactive are those of the source. No cut-off for these calls is given here.

What was measured:
[1] = target: T1, Catechol O-methyltransferase (Rattus norvegicus) (UniProt P22734); assay: Ability to inhibit Catechol O-methyltransferase from rat liver at a concentration of 1 mM. Inhibition pattern was reported; Noncompetitive kinetics
T1 sequence (whole entry): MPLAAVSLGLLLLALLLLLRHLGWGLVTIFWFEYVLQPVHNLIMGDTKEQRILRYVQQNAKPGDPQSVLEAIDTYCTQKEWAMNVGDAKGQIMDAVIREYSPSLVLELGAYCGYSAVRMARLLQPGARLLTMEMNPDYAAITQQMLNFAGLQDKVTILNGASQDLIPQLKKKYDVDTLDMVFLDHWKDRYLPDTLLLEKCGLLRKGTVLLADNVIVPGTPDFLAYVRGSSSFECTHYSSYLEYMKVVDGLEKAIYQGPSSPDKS
Summary of the method: (§1)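 COMT purified from male Sprague–Dawley rat liver (180–200 g) through the calcium phosphate step, then reactivated before use by 40 min preincubation at 37 °C in pH 7.6 phosphate buffer with 4 mM DTT. Radiochemical assay: 3,4-dihydroxybenzoic acid variable (0.02–0.20 mM), SAM 0.2 mM plus 0.05 μCi SAM-¹⁴CH₃, Mg²⁺ 1 mM, DTT 4 mM, 100 mM phosphate pH 7.6. Inhibition pattern and Kis/Kii taken from double-reciprocal plots.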

[2] = target: T1, Catechol O-methyltransferase (Rattus norvegicus); assay: Ability to inhibit Catechol O-methyltransferase from rat liver. kinetic inhibition Kii constant was reported; summary of the method: as §1
[3] = target: T1, Catechol O-methyltransferase (Rattus norvegicus); assay: Ability to inhibit Catechol O-methyltransferase from rat liver. kinetic inhibition Kis constant was reported; summary of the method: as §1
[4] = target: T1, Catechol O-methyltransferase (Rattus norvegicus); assay: Ability to inhibit Catechol O-methyltransferase kinetic inhibition Kii constant was reported.; summary of the method: as §1
[5] = target: T1, Catechol O-methyltransferase (Rattus norvegicus); assay: Ability to inhibit Catechol O-methyltransferase kinetic inhibition Kis constant was reported.; summary of the method: as §1
[6] = target: T1, Catechol O-methyltransferase (Rattus norvegicus); assay: Ability to inhibit Catechol O-methyltransferase from rat liver at a concentration of 1 mM. Inhibition pattern was reported; Competitive kinetics; summary of the method: as §1
[7] = target: T1, Catechol O-methyltransferase (Rattus norvegicus); assay: Ability to inhibit Catechol O-methyltransferase from rat liver at a concentration of 1 mM. Inhibition pattern was reported; No inhibitory activity; summary of the method: as §1
[8] = target: T1, Catechol O-methyltransferase (Rattus norvegicus); assay: Ability to inhibit Catechol O-methyltransferase. Following kinetic inhibition constants Kii was reported; summary of the method: as §1
[9] = target: T1, Catechol O-methyltransferase (Rattus norvegicus); assay: Ability to inhibit Catechol O-methyltransferase. Following kinetic inhibition constants Kis was reported; summary of the method: as §1

## COc1cc(C(=O)O)cc(O)c1OC
[1]
  inhibition pattern: Noncompetitive kinetics
[2]
  Kii: 521 µM
[3]
  Kis: 999 µM

## COc1c(O)cc(C=O)cc1O
[1]
  inhibition pattern: Noncompetitive kinetics
[4]
  Kii: 16.1 µM
[5]
  Kis: 9.98 µM

## COc1c(O)cc(C=O)cc1Br
[1]
  inhibition pattern: Noncompetitive kinetics
[4]
  Kii: 16.5 µM
[5]
  Kis: 31.8 µM

## COc1c(O)cc(C(=O)O)cc1Br
[6]
  inhibition: Competitive kinetics
[3]
  Kis: 340 µM

## COc1ccc(C(=O)O)cc1O
[7]
  inhibition: inactive

## COc1c(O)cc(C(=O)O)cc1[N+](=O)[O-]
[1]
  inhibition pattern: Noncompetitive kinetics
[2]
  Kii: 247 µM
[3]
  Kis: 50.2 µM

## COc1c(N)cc(C(=O)O)cc1O
[7]
  inhibition: inactive

## COc1c(O)cc(C(=O)O)cc1Cl
[6]
  inhibition: Competitive kinetics
[3]
  Kis: 394 µM

## CCOC(=S)Sc1cc(C=O)cc(O)c1OC
[1]
  inhibition pattern: Noncompetitive kinetics
[8]
  Kii: 272 µM
[9]
  Kis: 885 µM

## COc1c(O)cc(C(=O)O)cc1N(C)C
[7]
  inhibition: inactive

## COc1c(O)cc(C=O)cc1F
[1]
  inhibition: Noncompetitive kinetics
[4]
  Kii: 48.4 µM
[5]
  Kis: 56.9 µM

## COc1c(O)cc(C(=O)O)cc1I
[7]
  inhibition: inactive

## COc1c(O)cc(C=O)cc1Cl
[1]
  inhibition pattern: Noncompetitive kinetics
[4]
  Kii: 10.8 µM
[5]
  Kis: 31.6 µM

## COc1c(O)cc(C=O)cc1[N+](=O)[O-]
[6]
  inhibition: Competitive kinetics
[5]
  Kis: 0.7 µM

## COc1c(O)cc(C(=O)O)cc1C#N
[1]
  inhibition pattern: Noncompetitive kinetics
[2]
  Kii: 571 µM
[3]
  Kis: 589 µM

## COc1c(O)cc(C=O)cc1I
[1]
  inhibition pattern: Noncompetitive kinetics
[4]
  Kii: 56.6 µM
[5]
  Kis: 111 µM

## COc1ccc(C=O)cc1O
[7]
  inhibition: inactive
